Data published in ChEMBL document CHEMBL1177700, “Discovery of bishomo(hetero)arylpiperazines as novel multifunctional ligands targeting dopamine D(3) and serotonin 5-HT(1A) and 5-HT(2A) receptors” (J Med Chem, 2010).
pKi: −log10 of the molar value. Calls of active or inactive are those of the source. The rule behind the calls is not given here.

Legend:
Mus musculus [1] = test: Antipsychotic activity in NMRI mouse assessed as reduction in MK-801-induced locomotor activity at 10 mg/kg, ip administered 30 mins prior to testing measured for 60 mins; format: functional; settings: route intraperitoneal
Mus musculus [2] = test: Antipsychotic activity in NMRI mouse assessed as reduction in spontaneous exploratory locomotor activity at 30 mg/kg, ip administered 30 mins prior to testing measured for 60 mins; format: functional; settings: route intraperitoneal
[3] = Displacement of [3H]mesulergine from 5HT2C receptor in CRL:(HA) BR albino guinea pig cortex by scintillation spectrometry; design: species or system Cavia porcellus
Summary of the method: (§1)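 Radioligand displacement binding gave Ki (nM). Each value is the mean of three determinations, with SD within 10% of the mean.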

[4] = molecular target: 5-hydroxytryptamine receptor 2A (Rattus norvegicus, UniProt P14842); test: Displacement of [3H]ketanserin from 5HT2A receptor in CRL:CD(SD)BR-COBS rat cortex by scintillation spectrometry
Chain of 5-hydroxytryptamine receptor 2A (P14842 whole entry): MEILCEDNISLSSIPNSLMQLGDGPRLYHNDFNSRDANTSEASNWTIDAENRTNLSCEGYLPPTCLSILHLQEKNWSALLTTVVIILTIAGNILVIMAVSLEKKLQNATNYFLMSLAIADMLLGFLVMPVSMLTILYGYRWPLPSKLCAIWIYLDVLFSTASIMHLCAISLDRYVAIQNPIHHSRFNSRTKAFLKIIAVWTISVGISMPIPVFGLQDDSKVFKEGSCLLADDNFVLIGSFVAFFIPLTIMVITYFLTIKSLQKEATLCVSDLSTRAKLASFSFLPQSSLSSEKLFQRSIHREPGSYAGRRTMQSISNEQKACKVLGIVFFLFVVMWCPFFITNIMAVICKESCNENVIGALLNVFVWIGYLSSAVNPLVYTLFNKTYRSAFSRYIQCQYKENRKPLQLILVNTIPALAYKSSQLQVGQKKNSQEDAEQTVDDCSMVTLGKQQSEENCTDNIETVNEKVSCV

[5] = molecular target: T1, 5-hydroxytryptamine receptor 1A (Rattus norvegicus, UniProt P19327); test: Displacement of [3H]8OH-DPAT from 5HT1A receptor in rat CRL:CD(SD)BR-COBS hippocampus by scintillation spectrometry; format: tissue-based; summary of the method: as §1
T1 sequence (P19327 whole entry): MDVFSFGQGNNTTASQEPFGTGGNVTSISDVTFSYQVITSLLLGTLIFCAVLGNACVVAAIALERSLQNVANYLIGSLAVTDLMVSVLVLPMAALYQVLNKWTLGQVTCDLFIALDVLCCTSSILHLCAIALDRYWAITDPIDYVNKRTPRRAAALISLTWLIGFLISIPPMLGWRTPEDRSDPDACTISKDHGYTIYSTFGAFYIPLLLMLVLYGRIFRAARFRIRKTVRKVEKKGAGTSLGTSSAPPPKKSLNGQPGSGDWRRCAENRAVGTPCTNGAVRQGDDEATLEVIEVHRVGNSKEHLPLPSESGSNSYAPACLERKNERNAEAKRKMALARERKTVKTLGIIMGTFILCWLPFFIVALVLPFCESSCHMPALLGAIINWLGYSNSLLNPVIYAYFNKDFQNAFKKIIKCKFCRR

D(2) dopamine receptor = D(2) dopamine receptor (Rattus norvegicus, UniProt P61169); test: Displacement of [3H]spiperone from dopamine D2 receptor in CRL:CD(SD)BR-COBS rat striatum by scintillation spectrometry
Chain of D(2) dopamine receptor (P61169 whole entry): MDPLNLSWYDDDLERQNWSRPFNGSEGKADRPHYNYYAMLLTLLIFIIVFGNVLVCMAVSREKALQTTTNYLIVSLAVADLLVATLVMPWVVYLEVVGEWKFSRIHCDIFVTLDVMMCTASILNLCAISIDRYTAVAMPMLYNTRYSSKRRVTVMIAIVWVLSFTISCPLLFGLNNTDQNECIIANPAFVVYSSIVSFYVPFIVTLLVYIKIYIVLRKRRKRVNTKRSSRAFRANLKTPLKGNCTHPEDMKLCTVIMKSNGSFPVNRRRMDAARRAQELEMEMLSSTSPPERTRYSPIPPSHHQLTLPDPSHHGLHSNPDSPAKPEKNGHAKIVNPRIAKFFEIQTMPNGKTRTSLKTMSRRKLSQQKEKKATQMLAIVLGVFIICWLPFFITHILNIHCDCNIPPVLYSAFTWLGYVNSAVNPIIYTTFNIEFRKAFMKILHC

D(1A) dopamine receptor = D(1A) dopamine receptor (Rattus norvegicus, UniProt P18901); test: Displacement of [3H]SCH23390 from dopamine D1 receptor in CRL:CD(SD)BR-COBS rat striatum by scintillation spectrometry
Chain of D(1A) dopamine receptor (P18901 whole entry): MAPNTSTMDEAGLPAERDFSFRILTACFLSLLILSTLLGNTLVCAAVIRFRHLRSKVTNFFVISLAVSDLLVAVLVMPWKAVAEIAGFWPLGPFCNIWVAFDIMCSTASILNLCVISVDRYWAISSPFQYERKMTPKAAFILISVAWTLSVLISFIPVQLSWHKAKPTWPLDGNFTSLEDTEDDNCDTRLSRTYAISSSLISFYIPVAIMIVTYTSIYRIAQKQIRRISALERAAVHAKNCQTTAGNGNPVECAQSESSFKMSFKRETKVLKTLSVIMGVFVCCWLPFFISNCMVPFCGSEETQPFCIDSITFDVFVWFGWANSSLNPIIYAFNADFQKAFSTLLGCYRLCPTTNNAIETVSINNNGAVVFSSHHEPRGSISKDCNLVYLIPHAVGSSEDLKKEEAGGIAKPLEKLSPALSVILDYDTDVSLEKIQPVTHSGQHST

[6] = AUC (0 to 6 hrs) in NMRI mouse at 3 mg/kg, ip; format: ADME, organism-based; design: time < 6 hr, dose 3 mg/kg, route intraperitoneal; settings: plasma
Summary of the method: (§2)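 Mice received a single 3 mg/kg ip dose, and plasma concentrations were measured over time. […] Cmax, Tmax and T1/2 were taken from the plasma level profiles.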

Mus musculus [7] = test: Antipsychotic activity in NMRI mouse assessed as reduction of PCP-induced locomotor activity at 10 mg/kg, ip administered 30 mins prior to testing measured for 60 mins; format: functional, organism-based; design: dose 10 mg/kg
Mus musculus [8] = test: Antipsychotic activity in NMRI mouse assessed as inhibition of PCP-induced locomotor activity at 3 mg/kg, ip administered 30 mins prior to testing measured for 60 mins; format: functional, organism-based; design: dose 3 mg/kg
[9] = Partition coefficient, log P of the compound; format: physicochemical; settings: octanol/water
[10] = Lipophilicity, log D at pH 7.4; format: physicochemical; settings: buffer
[11] = Half life in NMRI mouse at 3 mg/kg, ip; format: ADME, organism-based; design: dose 3 mg/kg, route intraperitoneal; settings: in vivo; summary of the method: as §2
[12] = Cmax in NMRI mouse at 3 mg/kg, ip; format: ADME, organism-based; design: dose 3 mg/kg, route intraperitoneal; settings: in vivo; summary of the method: as §2
[13] = Tmax in NMRI mouse at 3 mg/kg, ip; format: ADME, organism-based; design: dose 3 mg/kg, route intraperitoneal; settings: in vivo; summary of the method: as §2
Mus musculus [14] = test: Antipsychotic activity in ip dosed NMRI mouse assessed as reduction in spontaneous exploratory locomotor activity administered 30 mins prior to testing measured for 60 mins; format: functional
Mus musculus [15] = test: Antipsychotic activity in NMRI mouse assessed as reduction in methamphetamine-induced locomotor activity at > 30 mg/kg, ip administered 30 mins prior to testing measured for 60 mins; format: functional; settings: route intraperitoneal
Mus musculus [16] = test: Antipsychotic activity in NMRI mouse assessed as reduction in spontaneous exploratory locomotor activity at 10 mg/kg, ip administered 30 mins prior to testing measured for 60 mins; format: functional; settings: route intraperitoneal
[17] = molecular target: Voltage-gated inwardly rectifying potassium channel KCNH2 (Homo sapiens, UniProt Q12809); test: Binding affinity to human ERG expressed in HEK293 cells; format: cell-based
Chain of Voltage-gated inwardly rectifying potassium channel KCNH2 (Q12809 whole entry): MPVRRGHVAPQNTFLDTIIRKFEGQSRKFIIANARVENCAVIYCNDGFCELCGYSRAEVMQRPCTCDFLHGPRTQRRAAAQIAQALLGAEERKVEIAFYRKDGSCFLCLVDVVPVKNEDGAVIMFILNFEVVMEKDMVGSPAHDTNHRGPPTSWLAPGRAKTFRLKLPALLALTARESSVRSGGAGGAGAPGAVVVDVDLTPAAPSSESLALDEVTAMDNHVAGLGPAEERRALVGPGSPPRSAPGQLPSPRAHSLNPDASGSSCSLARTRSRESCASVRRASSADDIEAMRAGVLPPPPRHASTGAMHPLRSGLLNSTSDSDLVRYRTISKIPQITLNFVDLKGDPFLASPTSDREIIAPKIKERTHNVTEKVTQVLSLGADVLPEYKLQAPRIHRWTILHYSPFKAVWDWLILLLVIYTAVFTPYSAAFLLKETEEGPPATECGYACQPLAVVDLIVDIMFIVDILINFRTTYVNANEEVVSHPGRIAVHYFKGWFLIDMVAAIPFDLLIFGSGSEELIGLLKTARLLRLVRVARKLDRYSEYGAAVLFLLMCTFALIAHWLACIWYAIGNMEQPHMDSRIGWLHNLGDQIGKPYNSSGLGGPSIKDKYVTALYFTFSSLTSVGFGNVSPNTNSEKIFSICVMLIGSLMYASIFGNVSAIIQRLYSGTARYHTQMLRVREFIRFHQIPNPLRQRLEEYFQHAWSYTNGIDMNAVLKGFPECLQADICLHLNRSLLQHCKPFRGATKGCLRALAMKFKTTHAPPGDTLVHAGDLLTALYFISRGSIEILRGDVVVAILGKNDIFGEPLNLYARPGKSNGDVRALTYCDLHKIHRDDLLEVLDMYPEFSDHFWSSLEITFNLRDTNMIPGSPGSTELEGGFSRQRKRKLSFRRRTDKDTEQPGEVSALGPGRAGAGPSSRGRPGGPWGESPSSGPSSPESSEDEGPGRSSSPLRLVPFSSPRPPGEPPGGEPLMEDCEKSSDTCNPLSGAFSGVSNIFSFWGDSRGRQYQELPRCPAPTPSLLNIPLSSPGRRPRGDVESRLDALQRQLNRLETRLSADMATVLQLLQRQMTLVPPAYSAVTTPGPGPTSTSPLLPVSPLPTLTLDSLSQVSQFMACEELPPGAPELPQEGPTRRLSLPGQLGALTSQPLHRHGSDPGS

Mus musculus [18] = test: Antipsychotic activity in NMRI mouse assessed as increase of MK-801-induced locomotor activity at 1 mg/kg, ip administered 30 mins prior to testing measured for 60 mins; format: functional, organism-based; design: dose 1 mg/kg
Mus musculus [19] = test: Antipsychotic activity in NMRI mouse assessed as reduction in MK-801-induced locomotor activity at 30 mg/kg, ip administered 30 mins prior to testing measured for 60 mins; format: functional; settings: route intraperitoneal
Mus musculus [20] = test: Antipsychotic activity in NMRI mouse assessed as increase of methamphetamine-induced locomotor activity at 0.3 mg/kg, ip administered 30 mins prior to testing measured for 60 mins; format: functional, organism-based; design: dose 0.3 mg/kg
Mus musculus [21] = test: Antipsychotic activity in NMRI mouse assessed as increase of spontaneous exploratory locomotor activity at 1 mg/kg, ip administered 30 mins prior to testing measured for 60 mins; format: functional
Mus musculus [22] = test: Antipsychotic activity in ip dosed NMRI mouse assessed as reduction in methamphetamine-induced locomotor activity administered 30 mins prior to testing measured for 60 mins; format: functional
Summary of the method: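 Mice were made hyperactive by methamphetamine pretreatment, then dosed with the compound. Read-out was locomotor hypermotility. Doses ranged from 0.3 to 30 mg/kg.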

Structure (SMILES)	pKi [3]	pKi [4]	pKi [5]	pKi (D(2) dopamine receptor)	pKi (D(1A) dopamine receptor)	AUC(0-t) at 6 h [6] [ng·h/mL]	Activity (Mus musculus [7])	Activity (Mus musculus [8])	logP [9]	logD [10]	Cmax [12] [ng/mL]	Tmax [13] [min]	pKi [17]	other results
Cc1cccc(N2CCN(CCCCCCN3CCN(c4ccccc4)CC3)CC2)n1	6.51	7.60	8.10	7.62	< 6.00	362	Active	Active	3.99	1.89	121	18	–	Activity (Mus musculus [1]): 10 mg/kg; Activity (Mus musculus [2]): 30 mg/kg; half-life [11]: 150 min
O=C(CCCN1CCC(O)(c2ccc(Cl)cc2)CC1)c1ccc(F)cc1 [HALOPERIDOL]	–	–	–	–	–	–	Active	Active	–	–	–	–	–	ED50 (Mus musculus [14]): 0.08 mg/kg
c1ccc(N2CCN(CCCCCCN3CCN(c4ccccc4)CC3)CC2)cc1	< 6.00	7.51	8.52	9.00	< 6.00	198	Active	Active	3.83	2.96	71	30	5.10	Activity (Mus musculus [15]): >30 mg/kg; Activity (Mus musculus [16]): 10 mg/kg
Cc1cccc(N2CCN(CCCCCCN3CCN(c4cccc(C)c4)CC3)CC2)c1	6.92	7.70	7.32	7.15	< 6.00	–	–	–	5	4.03	–	–	5.66	–
COc1cccc(N2CCN(CCCCCCN3CCN(c4cccc(Cl)c4)CC3)CC2)c1	7.04	8.15	9.00	8.40	< 6.00	–	–	–	4.7	3.89	–	–	5.92	–
Cc1cccc(N2CCN(CCCCCCN3CCN(c4cccc(C)n4)CC3)CC2)c1	7.17	8.22	7.96	7.48	< 6.00	243	Active	Active	4.62	2.46	58	120	–	Activity (Mus musculus [18]): Active
Cc1cccc(N2CCN(CCCCCCN3CCN(c4ccccc4)CC3)CC2)c1	6.74	8.00	7.72	7.70	< 6.00	147	Active	Active	4.45	3.53	41	30	5.42	Activity (Mus musculus [2]): 30 mg/kg
c1ccc(N2CCN(CCCCCCN3CCN(c4ccnc5ccccc45)CC3)CC2)cc1	< 6.00	7.47	7.31	7.39	< 6.00	–	–	–	5.61	3.1	–	–	5.42	–
COc1cccc(N2CCN(CCCCCCN3CCN(c4cccc(OC)c4)CC3)CC2)c1	6.52	7.55	8.10	7.57	< 6.00	–	–	–	4.19	3.25	–	–	5.62	–
Cc1cccc(N2CCN(CCCCNC(=O)c3cc4ccccc4o3)CC2)c1	6.69	–	–	8.35	6.58	128	Active	Active	–	–	155	30	–	–
Clc1cccc(N2CCN(CCCCCCN3CCN(c4cccc(Cl)c4)CC3)CC2)c1	6.30	7.01	7.80	7.96	< 6.00	–	–	–	5.35	4.58	–	–	6.52	–
c1ccc(N2CCN(CCCCCCN3CCN(c4ccccn4)CC3)CC2)nc1	< 6.00	7.35	7.80	6.80	< 6.00	84	Active	Active	3.39	1.33	26	60	< 5.00	Activity (Mus musculus [2]): 30 mg/kg
Cc1cccc(N2CCN(CCCCCCN3CCN(c4ccnc5ccccc45)CC3)CC2)c1	–	–	–	–	–	–	–	–	6.23	3.67	–	–	6.05	–
O=C1CCc2ccc(OCCCCN3CCN(c4cccc(Cl)c4Cl)CC3)cc2N1 [ARIPIPRAZOLE]	–	–	–	–	–	–	Active	Active	–	–	–	–	–	ED50 (Mus musculus [14]): 2.5 mg/kg
c1ccc(N2CCN(CCCCCCN3CCN(c4ccccn4)CC3)CC2)cc1	< 6.00	7.41	7.52	7.47	< 6.00	58	Active	Active	3.61	2.14	50	60	4.89	Activity (Mus musculus [19]): 30 mg/kg; Activity (Mus musculus [16]): 10 mg/kg
Cc1cccc(N2CCN(CCCCCCN3CCN(c4ccccn4)CC3)CC2)c1	6.82	8.00	8.70	7.36	< 6.00	–	Active	Active	4.23	2.72	–	–	5.06	Activity (Mus musculus [20]): Active; Activity (Mus musculus [21]): inactive
CN1CCN(C2=Nc3cc(Cl)ccc3Nc3ccccc32)CC1 [CLOZAPINE]	–	–	–	–	–	–	Active	Active	–	–	–	–	–	ED50 (Mus musculus [22]): 2.5 mg/kg; ED50 (Mus musculus [14]): 2.4 mg/kg
